TRPC4 inh: inhibitors of mouse TRPC4 channel | Q9QUQ5 | HEK293 TRPC4beta/mu-opioid, DAMGO-evoked Fluo4 calcium flux; active compounds read low | B-score at 10 µM | hit rate 0.39% among 300,000 | AID 2247;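 active means B-score over 3 SD under the library average, no early fluorescence shift, positive overall ratio signal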
Target sequence (Q9QUQ5 whole entry, looked up): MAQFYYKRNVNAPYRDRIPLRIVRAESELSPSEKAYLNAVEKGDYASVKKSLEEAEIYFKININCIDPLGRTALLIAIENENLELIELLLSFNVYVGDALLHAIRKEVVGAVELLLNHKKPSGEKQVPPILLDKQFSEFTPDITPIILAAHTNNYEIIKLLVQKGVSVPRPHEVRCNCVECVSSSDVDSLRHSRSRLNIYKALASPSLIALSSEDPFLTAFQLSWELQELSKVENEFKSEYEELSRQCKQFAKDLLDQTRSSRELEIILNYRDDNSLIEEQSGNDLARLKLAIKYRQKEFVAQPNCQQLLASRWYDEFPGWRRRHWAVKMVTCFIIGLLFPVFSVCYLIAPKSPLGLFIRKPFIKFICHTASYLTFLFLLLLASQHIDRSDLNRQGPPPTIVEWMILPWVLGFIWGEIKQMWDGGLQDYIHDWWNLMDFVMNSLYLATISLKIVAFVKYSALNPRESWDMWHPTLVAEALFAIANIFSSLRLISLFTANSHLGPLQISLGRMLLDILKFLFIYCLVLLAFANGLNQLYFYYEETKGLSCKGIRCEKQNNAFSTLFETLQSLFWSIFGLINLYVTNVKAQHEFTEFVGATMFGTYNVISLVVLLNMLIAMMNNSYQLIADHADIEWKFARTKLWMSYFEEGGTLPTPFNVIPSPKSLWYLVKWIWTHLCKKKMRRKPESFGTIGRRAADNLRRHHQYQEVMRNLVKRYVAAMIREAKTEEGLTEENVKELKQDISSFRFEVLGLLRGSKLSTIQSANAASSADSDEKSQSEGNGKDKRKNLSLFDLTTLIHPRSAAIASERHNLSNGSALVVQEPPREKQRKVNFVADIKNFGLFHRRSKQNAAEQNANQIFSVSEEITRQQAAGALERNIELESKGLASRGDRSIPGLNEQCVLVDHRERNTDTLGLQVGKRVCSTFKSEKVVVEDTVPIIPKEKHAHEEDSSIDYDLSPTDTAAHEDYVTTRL
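Assay system: TRPC4beta/mu-opioid receptor HEK293 cell line; compound dosing: single concentration per test compound; detection: Fluo4 Ca2+ flux fluorescence; evaluation: per-well B score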
TRPC4 PAM: allosterically enhances the mouse TRPC4 cation channel; B-score at 10 µM; HEK293 TRPC4beta/mu-opioid, DAMGO EC20, Fluo-4 Ca2+ flux; active compounds read high; AID 2227; Q9QUQ5; hit rate 0.42% among 310,000;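 active means B-score of calcium response area above 5 SD of library B-scores, with initial fluorescence ratio within 5 SD of library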;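 further: B-score of integrated fluorescence ratio over time as area under calcium response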
TRPC4 act: activators of mouse TRPC4 channel; HEK293 TRPC4beta/mu-opioid, Fluo4 calcium fluorescence; active compounds read high; hit rate 0.49% among 310,000; B-score at 10 µM;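 active means B-score above 5 SD of library B-scores, and initial fluorescence ratio not above library mean plus 5 SD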;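 further: positive B-score marks a calcium rise read as TRPC4 activation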
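Technique: kinetic Fluo4 calcium fluorescence; Test system: TRPC4beta and mu-opioid receptor HEK293 stable cells; Measure: B-scored integrated calcium fluorescence ratio; Benchmarks: low control buffer alone, high control maximal DAMGO; Schedule: 45 min room-temperature Fluo4 loading, 110 s read.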
TRPC6 inh: blocks the mouse TRPC6 cation channel. AID 2553. B-score at 10 µM. Q61143. HEK293-TRPC6, membrane potential dye, ACh-evoked depolarization; active compounds read low. hit rate 1.1% among 310,000;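 active means B-score under library mean minus 3 SD, initial fluorescence not abnormally high, positive integrated signal ratio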;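 further: B-score derived from integrated fluorescence ratio over the kinetic read; more negative B-score means stronger inhibition of depolarization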
TRPC6 activator: activators of mouse TRPC6 channel. hit rate 0.13% among 310,000. AID 2550. B-score at 10 µM. HEK293-TRPC6 membrane potential dye fluorescence; active compounds read high;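 active means B-score of the integrated fluorescence ratio above library mean plus 3 SD, and starting fluorescence ratio within library mean plus 5 SD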;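 further: higher score means more depolarization so channel activation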
The depositor's hits bear a star; i = inactive. A selection: hits, their analogues and other compounds. The true share with any hit is near 2.3%.

SMILES | TRPC4 inh | TRPC4 PAM | TRPC4 act | TRPC6 inh | TRPC6 activator
O=C(OCc1nnc(-c2ccccc2)o1)c1ccc(Cl)cc1 | i | i | i | i | i
Cc1cc(C(=O)O)n(C(C)(C)C)n1 | i | i | i | i | i
COc1ccc2sc(N(CCCN(C)C)C(=O)c3ccc(S(=O)(=O)N4CCCc5ccccc54)cc3)nc2c1 | i | 18* | i | i | i
CCOC(=O)CN1N=C(/C=C/c2ccccc2)CCC1=O | i | i | i | i | i
O=C(COC(=O)c1ccccn1)Nc1nc(-c2ccccc2)cs1 | -6* | i | i | i | i
O=C(NNC(=S)NC(=O)c1ccccc1[N+](=O)[O-])c1ccc(Cl)cc1Cl | i | i | 49* | i | i
CCC(C)(C)n1nnnc1C(c1ccc(C)cc1)N1CCN(C(=O)c2ccco2)CC1 (stereo unspecified) | i | i | i | i | i
CCOC(=O)c1c(NC(=O)COC(=O)c2ccc(O)cc2)sc(C(=O)N(C)C)c1C | i | i | i | i | i
CCCCOC(=O)Nc1nnc(CC)s1 | i | i | i | i | i
Cc1cc(Cl)cc(C)c1OCCCCn1ccnc1 | i | i | 106* | i | i
Cc1n[nH]c(C)c1CCCCOc1ccccc1 | -7* | i | i | i | i
CC1(C)Cc2noc(N)c2C(C)(C)N1OC(=O)c1scc2c1OCCO2 | i | i | i | i | i
CN1C(=S)SC2CS(=O)(=O)CC21 (stereo unspecified) | i | i | i | i | i
CC(=O)N1CCN(c2ccc(S(=O)(=O)NCCN(C(C)C)C(C)C)cc2[N+](=O)[O-])CC1 | i | i | i | i | i
O=C(c1ccccc1F)N1CCN(c2ccc([N+](=O)[O-])cc2-n2cccc2)CC1 | i | 18* | i | i | i
CCn1cc(CN2CCC(n3nccc3NC(=O)CCCc3ccccc3)CC2)cn1 | -7* | i | 43* | i | i
CCOC(=O)C1(CCOc2ccccc2)CCN(Cc2cccc(-n3cccn3)c2)CC1 | i | i | 98* | i | i
O=c1c2cc(Cl)ccc2nc(-c2ccccc2)n1O | i | i | i | i | i
CC1CN(C(=S)Nc2ccc(SC(F)F)cc2)CC(C)O1 (stereo unspecified) | i | i | i | -6.5* | i
Cc1ccc(Cn2c(C3CCCN3c3nc(-c4ccc(F)cc4)cs3)nc3cc(Cl)c(Cl)cc32)cc1 (stereo unspecified) | i | i | i | i | i
NC(=O)c1ccc(Oc2ccc3c(c2)CCC3)c([N+](=O)[O-])c1 | i | 24* | i | i | i
COCCn1c(SCC(=O)c2ccccc2)nc2ccccc2c1=O | -7* | i | i | i | i
CC(CSc1nnnn1-c1ccccc1)Cn1c(N2CCN(C)CC2)nc2c1c(=O)[nH]c(=O)n2C (stereo unspecified) | i | i | i | i | i
CCOP(=O)(OCC)c1nc(-c2cccc3ccccc23)oc1NCc1ccc(OC)cc1 | i | 13* | i | i | i
c1ccn2cc(C34CC5CC(CC(C5)C3)C4)nc2c1 | -7* | i | i | i | i
SMILES | TRPC4 inh | TRPC4 PAM | TRPC4 act | TRPC6 inh | TRPC6 activator
CC1CC(C)CN(CCCNC(=O)CCC(=O)N2CCOc3ccccc32)C1 (stereo unspecified) | i | i | 73* | i | i
CN(C)CCC1Sc2ccccc2Oc2ccccc21 (stereo unspecified) | -6* | i | i | i | i
Cc1ccc(NC(=O)NNC(=O)COc2ccc3ccccc3c2)cc1 | i | i | i | i | i
CCC(C)C(NC(=O)OCc1ccccc1)C(=O)NCC(c1ccccc1)N(C)C (stereo unspecified) | -5* | i | i | i | i
COCCNc1c2c(nc3c(-c4ccccc4)c(C)nn13)CCCC2 | i | i | i | i | i
Cc1ccc(NC(=O)C2C3C=CC4(O3)C2C(=O)N(CCCN2CCCC2)C4C(=O)NC2CCCCC2)cc1Cl (stereo unspecified) | i | i | i | i | i
COc1cc2ccccc2cc1C(=O)NCC(c1cccs1)N(C)C (stereo unspecified) | i | i | 179* | i | i
COc1cc(-c2noc(C)c2-c2ccc(N(C)C)nc2)cc(OC)c1OC | i | i | 66* | i | i
COc1cccc(-c2nc(CS(=O)CC(=O)NC(C)CCc3ccccc3)c(C)o2)c1 (stereo unspecified) | i | i | i | i | i
CC(C)c1nc(SCC(=O)Nc2cccc(C(F)(F)F)c2)c2c(=O)n(C)c(=O)n(C)c2n1 | i | 12* | i | i | i
Cc1cc(C)c(S(=O)(=O)c2ccccc2C)c(OCC(C)(C)C)n1 | -6* | i | i | i | i
CN(CC(=O)Nc1ccc(F)cc1)C(=O)COC(=O)C1CCN(c2ccc(C(F)(F)F)cn2)CC1 | -5* | i | i | i | i
CC1CCCN(C(C(=O)NC2CCCCC2)c2cc3c(cc2[N+](=O)[O-])OCO3)C1 (stereo unspecified) | i | i | i | i | i
CCCCCSc1nnc2c(n1)OC(c1cccn1C)N(C(C)=O)c1ccccc1-2 (stereo unspecified) | i | i | 193* | i | i
CS(=O)(=O)Nc1nc2n(n1)C(c1ccccc1)CC(c1ccccc1)N2 (stereo unspecified) | -6* | i | i | i | i
CCOC(=O)c1[nH]c2ccc(F)cc2c1NC(=O)CN1CCc2cc(OC)c(OC)cc2C1 | i | i | i | i | i
Cc1ccc(CN2CCC(n3nccc3NC(=O)CCOc3ccccc3)CC2)cc1C | -6* | i | i | i | i
CN(C)C(CNC(=S)Nc1ccc(Cl)cc1)c1cccnc1 (stereo unspecified) | i | i | 86* | i | i
CCCCN(C)CCCNC(=O)c1ccc2c(c1)NC(=O)C(N1CCOCC1)S2 (stereo unspecified) | i | 12* | i | i | i
CCc1ccc2[nH]c(=O)c(C3C(C#N)=C(N)Oc4c3ccc3cccnc43)cc2c1 (stereo unspecified) | i | i | i | -5.9* | i
COc1ccc(C(CNC(=O)Cc2ccc(-c3ccccc3)cc2)N(C)C)cc1 (stereo unspecified) | i | i | 202* | i | i
COc1cc2ccccc2cc1C(=O)N(CCN(C)C)c1nc2c(OC)ccc(OC)c2s1 | i | i | i | i | i
COC(=O)c1ccc2nc(C)cc(Nc3ccc(N(C)C)cc3)c2c1 | i | i | i | i | i
COc1ccc(C(O)(C(C)C)C(CN2CCOCC2)c2ccc(Cl)cc2)cc1 (stereo unspecified) | i | 12* | i | i | i
CC(NC(=O)C1CCC1)c1ccccc1 (stereo unspecified) | i | i | i | i | i
COc1c2c(cc3c1C(CC(O)Cc1ccccc1)N(C)CC3)OCO2 (stereo unspecified) | i | i | 96* | i | i
